The record followed here is ChEMBL document CHEMBL4038333, “Nonacidic Farnesoid X Receptor Modulators” (J Med Chem, 2017).

Molecules are shown by their SMILES. Active and inactive are the calls of the source. The rule behind the calls is not given here.

Test [1] addresses T1, Bile acid receptor (Homo sapiens) (UniProt Q96RI1).
T1 sequence (whole entry): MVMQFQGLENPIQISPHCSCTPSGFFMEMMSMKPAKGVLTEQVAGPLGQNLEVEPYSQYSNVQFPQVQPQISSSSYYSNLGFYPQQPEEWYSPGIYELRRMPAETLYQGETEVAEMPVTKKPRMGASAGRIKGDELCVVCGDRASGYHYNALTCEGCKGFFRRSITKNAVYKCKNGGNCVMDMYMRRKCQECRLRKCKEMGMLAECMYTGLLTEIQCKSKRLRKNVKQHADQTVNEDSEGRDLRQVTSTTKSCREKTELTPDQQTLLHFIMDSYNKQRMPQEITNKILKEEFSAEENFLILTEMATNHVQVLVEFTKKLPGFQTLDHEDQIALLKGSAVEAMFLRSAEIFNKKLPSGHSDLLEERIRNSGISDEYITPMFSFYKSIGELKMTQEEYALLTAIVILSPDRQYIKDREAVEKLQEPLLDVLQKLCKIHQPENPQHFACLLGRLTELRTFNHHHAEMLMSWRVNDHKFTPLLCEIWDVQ
Briefly: Modulation of FXR in human HepG2 cells assessed as induction of BSEP mRNA expression at 10 nM by qRT-PCR analysis. In kind it is cell-based. The procedure, abridged:
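HepG2 hepatocarcinoma cells were incubated with the compound at 10 nM. FXR target-gene mRNA was quantified by qRT-PCR (n = 3), with significance at p < 0.05, 0.01 and 0.001.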

Test [2] has as its target Oxysterols receptor LXR-beta (Homo sapiens) (UniProt P55055). As to the kind of experiment: Antagonist activity at GAL4-tagged human LXRbeta ligand binding domain expressed in HEK293T cells at 1 uM after 12 to 14 hrs by dual-glo luciferase reporter gene assay. Type of test: cell-based. The conditions noted are these: HEK-293T. The procedure, abridged:
(§1)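 Run as a selectivity screen against each listed receptor (14 nuclear receptors plus TGR5), in both agonist and antagonist modes. Test concentration was 1 µM, with n = 3.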

Test [3] deals with Retinoic acid receptor RXR-alpha (Homo sapiens) (UniProt P19793). As to the kind of experiment: Transactivation of GAL4-tagged human RXRalpha ligand binding domain (225 to 462 residues) expressed in HEK293T cells at 1 uM after 12 to 14 hrs by dual-glo luciferase reporter gene assay. In kind it is cell-based. As to conditions: HEK-293T. The gist of the method: as §1
On the technique in general: In a reporter assay the amount or activity of a reporter protein is the signal.

Test [4] relates to HeLa. As to the kind of experiment: Selectivity ratio for human FXR expressed in human HeLa cells co-expressing BSEP over GAL4-tagged human RARbeta1 ligand binding domain (177 to 455 residues) expressed in HEK293T cells. In kind it is cell-based.
For test [5], the system named is HeLa. Briefly: Selectivity ratio for human FXR expressed in human HeLa cells co-expressing BSEP over GAL4-tagged human CAR isoform 6 ligand binding domain (48 to 324 residues) expressed in HEK293T cells. Type of test: cell-based.
The target in test [6] is Peroxisome proliferator-activated receptor alpha (Homo sapiens) (UniProt Q07869). As to the kind of experiment: Antagonist activity at GAL4-tagged human PPARalpha ligand binding domain expressed in HEK293T cells at 1 uM after 12 to 14 hrs by dual-glo luciferase reporter gene assay. Type of test: cell-based. As to conditions: HEK-293T. The gist of the method: as §1
The target in test [7] is Retinoic acid receptor gamma (Homo sapiens) (UniProt P13631). Briefly: Antagonist activity at GAL4-tagged human RARgamma isoform 1 ligand binding domain (179 to 454 residues) expressed in HEK293T cells at 1 uM after 12 to 14 hrs by dual-glo luciferase reporter gene assay. In kind it is cell-based. As to conditions: HEK-293T. The gist of the method: as §1
The target in test [8] is Oxysterols receptor LXR-alpha (Homo sapiens) (UniProt Q13133). Briefly: Antagonist activity at GAL4-tagged human LXRalpha ligand binding domain expressed in HEK293T cells at 1 uM after 12 to 14 hrs by dual-glo luciferase reporter gene assay. In kind it is cell-based. The conditions noted are these: HEK-293T. The procedure, abridged: as §1
For a further test, the target named is T2, Bile acid receptor (Homo sapiens, UniProt Q96RI1).
T2 sequence (Q96RI1 whole entry): T1 sequence (whole entry)
As to the kind of experiment: Binding affinity to FXR (unknown origin) ligand binding domain by ITC assay.

In test [9] the target is Retinoic acid receptor beta (Homo sapiens) (UniProt P10826). As to the kind of experiment: Transactivation of GAL4-tagged human RARbeta1 ligand binding domain (177 to 455 residues) expressed in HEK293T cells at 1 uM after 12 to 14 hrs by dual-glo luciferase reporter gene assay. Type of test: cell-based. The conditions noted are these: HEK-293T. The gist of the method: as §1
Chain of Retinoic acid receptor beta (Homo sapiens) (P10826 whole entry, the tested form may be a part): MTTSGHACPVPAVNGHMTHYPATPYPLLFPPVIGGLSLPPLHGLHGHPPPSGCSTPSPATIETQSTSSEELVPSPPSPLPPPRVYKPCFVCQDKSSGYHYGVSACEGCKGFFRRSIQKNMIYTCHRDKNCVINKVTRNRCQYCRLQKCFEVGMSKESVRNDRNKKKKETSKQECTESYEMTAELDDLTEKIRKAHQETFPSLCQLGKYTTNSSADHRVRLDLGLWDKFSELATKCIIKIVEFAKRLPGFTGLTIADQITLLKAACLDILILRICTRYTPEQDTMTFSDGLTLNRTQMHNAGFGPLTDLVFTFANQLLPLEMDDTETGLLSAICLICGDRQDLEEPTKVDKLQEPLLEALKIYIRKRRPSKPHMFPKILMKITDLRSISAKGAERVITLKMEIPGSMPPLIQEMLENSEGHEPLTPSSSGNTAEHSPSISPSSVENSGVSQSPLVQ

Chain of Peroxisome proliferator-activated receptor alpha (Homo sapiens) (Q07869 whole entry, the tested form may be a part, canonical isoform): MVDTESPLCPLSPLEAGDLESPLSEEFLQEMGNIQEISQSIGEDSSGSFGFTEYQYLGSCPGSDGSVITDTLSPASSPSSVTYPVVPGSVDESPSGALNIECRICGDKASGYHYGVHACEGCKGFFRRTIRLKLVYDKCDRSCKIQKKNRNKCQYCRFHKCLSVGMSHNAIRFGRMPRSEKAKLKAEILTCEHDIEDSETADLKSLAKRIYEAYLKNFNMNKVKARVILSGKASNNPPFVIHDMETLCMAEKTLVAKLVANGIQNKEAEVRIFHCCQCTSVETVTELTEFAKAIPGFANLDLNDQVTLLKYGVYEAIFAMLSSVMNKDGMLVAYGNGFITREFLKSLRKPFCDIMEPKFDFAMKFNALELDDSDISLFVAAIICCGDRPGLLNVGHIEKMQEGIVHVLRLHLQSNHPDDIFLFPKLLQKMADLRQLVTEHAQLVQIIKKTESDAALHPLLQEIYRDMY
Chain of Retinoic acid receptor RXR-alpha (Homo sapiens) (P19793 whole entry, the tested form may be a part): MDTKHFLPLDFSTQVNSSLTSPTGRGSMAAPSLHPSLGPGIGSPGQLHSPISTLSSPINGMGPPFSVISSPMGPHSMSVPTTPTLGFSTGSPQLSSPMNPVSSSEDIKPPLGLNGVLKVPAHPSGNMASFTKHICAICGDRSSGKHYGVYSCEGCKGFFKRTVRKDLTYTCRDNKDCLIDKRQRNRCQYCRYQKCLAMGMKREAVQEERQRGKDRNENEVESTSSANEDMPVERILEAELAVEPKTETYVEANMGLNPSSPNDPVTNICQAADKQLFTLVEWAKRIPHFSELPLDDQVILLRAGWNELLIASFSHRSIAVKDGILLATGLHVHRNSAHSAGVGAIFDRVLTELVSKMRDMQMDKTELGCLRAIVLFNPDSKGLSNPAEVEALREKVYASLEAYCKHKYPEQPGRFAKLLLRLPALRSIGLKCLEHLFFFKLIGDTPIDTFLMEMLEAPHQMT
Chain of Oxysterols receptor LXR-alpha (Homo sapiens) (Q13133 whole entry, the tested form may be a part): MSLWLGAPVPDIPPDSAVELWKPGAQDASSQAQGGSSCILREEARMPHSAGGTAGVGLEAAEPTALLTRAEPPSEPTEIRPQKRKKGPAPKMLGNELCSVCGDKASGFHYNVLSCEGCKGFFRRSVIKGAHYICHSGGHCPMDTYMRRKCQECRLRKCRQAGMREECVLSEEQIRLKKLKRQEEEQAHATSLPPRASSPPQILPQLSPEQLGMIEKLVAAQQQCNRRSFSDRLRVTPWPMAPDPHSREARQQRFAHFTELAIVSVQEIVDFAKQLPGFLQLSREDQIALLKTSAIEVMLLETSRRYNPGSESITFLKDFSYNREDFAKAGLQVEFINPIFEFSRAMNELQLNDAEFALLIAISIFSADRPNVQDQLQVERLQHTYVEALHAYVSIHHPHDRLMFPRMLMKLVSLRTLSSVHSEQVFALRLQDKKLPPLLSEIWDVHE
Chain of Retinoic acid receptor gamma (Homo sapiens) (P13631 whole entry, the tested form may be a part, canonical isoform): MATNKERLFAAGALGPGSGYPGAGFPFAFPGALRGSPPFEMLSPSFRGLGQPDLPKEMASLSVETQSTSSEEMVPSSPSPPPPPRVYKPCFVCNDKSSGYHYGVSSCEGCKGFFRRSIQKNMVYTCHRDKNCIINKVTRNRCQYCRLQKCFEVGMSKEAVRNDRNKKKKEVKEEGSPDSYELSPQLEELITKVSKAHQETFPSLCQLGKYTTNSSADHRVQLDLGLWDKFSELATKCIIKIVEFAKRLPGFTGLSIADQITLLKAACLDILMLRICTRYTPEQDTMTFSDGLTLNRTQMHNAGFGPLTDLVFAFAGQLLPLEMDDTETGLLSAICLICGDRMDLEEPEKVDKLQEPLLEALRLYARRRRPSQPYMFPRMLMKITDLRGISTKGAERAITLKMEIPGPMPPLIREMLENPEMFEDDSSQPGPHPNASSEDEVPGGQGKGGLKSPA
Chain of Oxysterols receptor LXR-beta (Homo sapiens) (P55055 whole entry, the tested form may be a part): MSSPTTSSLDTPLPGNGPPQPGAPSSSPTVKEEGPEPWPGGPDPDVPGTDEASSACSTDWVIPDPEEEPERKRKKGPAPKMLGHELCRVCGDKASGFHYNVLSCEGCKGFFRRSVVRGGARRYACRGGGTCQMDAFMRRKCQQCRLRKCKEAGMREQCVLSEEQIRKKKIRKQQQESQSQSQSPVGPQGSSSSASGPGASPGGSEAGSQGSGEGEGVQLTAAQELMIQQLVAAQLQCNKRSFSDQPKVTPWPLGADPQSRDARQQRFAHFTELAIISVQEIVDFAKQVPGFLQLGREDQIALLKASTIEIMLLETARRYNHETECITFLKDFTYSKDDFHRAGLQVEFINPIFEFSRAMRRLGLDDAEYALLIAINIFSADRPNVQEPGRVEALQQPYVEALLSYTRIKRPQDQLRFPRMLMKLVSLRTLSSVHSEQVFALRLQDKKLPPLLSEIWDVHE

For `COc1ccc(CNc2c(-c3cc(Cl)ccn3)nc3ccc(Cl)cn23)cc1`, the outcome in [1] was Active. Moreover, the inhibition entry in test [2], in [6], in test [7] and in test [8] was “inactive” each time. In addition, the outcome in test [3] and in test [9] was inactive. The Selectivity ratio in the test on HeLa [4] and with HeLa [5] was 3000 in each case. The compound also showed a Kd on Bile acid receptor of 37 nM.

What is called Kd is the concentration at which binding is half-saturated.
